Source: ChEMBL document CHEMBL3425415, “An antibacterial ortho-quinone diterpenoid and its derivatives from Caryopteris mongolica” (2015)
Active and inactive are the calls of the source. The rule behind the calls is not given here.

How the values were obtained:
Format in all cases: functional
Micrococcus luteus [1] = assay: Antibacterial activity against Micrococcus luteus assessed as growth inhibition at 5 ug/disc after 24 hrs by disc diffusion method; conditions: read-out: DIZ
Summary of the method: (§1)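 Disc diffusion: 100 µL inoculum (10^6 CFU/mL, grown 18 h in nutrient broth) spread on meat peptone agar plates; discs applied and incubated 24 h at 37 °C. Inhibition zone diameters measured in mm; 3-5 replicates, mean ± S.E.M.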

Enterococcus faecalis [2] = assay: Antibacterial activity against Enterococcus faecalis assessed as growth inhibition at 5 ug/disc after 24 hrs by disc diffusion method; conditions: read-out: DIZ; summary of the method: as §1
Staphylococcus aureus [3] = assay: Antibacterial activity against Staphylococcus aureus assessed as growth inhibition at 500 ug/disc after 24 hrs by disc diffusion method; conditions: for zone of inhibition at 500 µg/disc: read-out: DIZ; summary of the method: as §1
Enterococcus faecalis [4] = assay: Antibacterial activity against Enterococcus faecalis assessed as growth inhibition at 50 ug/disc after 24 hrs by disc diffusion method; conditions: for zone of inhibition at 50 µg/disc: read-out: DIZ
Summary of the method: (§2)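 Disc diffusion: 100 µL of each bacterial culture (10^6 CFU/mL), grown 18 h in nutrient broth, spread onto meat peptone agar in Petri dishes. Compound-loaded discs applied. Plates incubated 24 h at 37 °C. Inhibition zone diameter measured in mm. Treatments replicated 3-5 times, reported as mean ± S.E.M.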

Micrococcus luteus [5] = assay: Antibacterial activity against Micrococcus luteus assessed as growth inhibition at 50 ug/disc after 24 hrs by disc diffusion method; conditions: for zone of inhibition at 50 µg/disc: read-out: DIZ; summary of the method: as §2
[6] = system: Staphylococcus epidermidis; assay: Antibacterial activity against Staphylococcus epidermidis assessed as growth inhibition at 5 ug/disc after 24 hrs by disc diffusion method; conditions: read-out: DIZ; summary of the method: as §1
Staphylococcus aureus [7] = assay: Antibacterial activity against Staphylococcus aureus assessed as growth inhibition at 50 ug/disc after 24 hrs by disc diffusion method; conditions: for zone of inhibition at 50 µg/disc: read-out: DIZ; summary of the method: as §2
[8] = system: Staphylococcus epidermidis; assay: Antibacterial activity against Staphylococcus epidermidis assessed as growth inhibition at 50 ug/disc after 24 hrs by disc diffusion method; conditions: for zone of inhibition at 50 µg/disc: read-out: DIZ; summary of the method: as §2
Micrococcus luteus [9] = assay: Antibacterial activity against Micrococcus luteus assessed as growth inhibition at 500 ug/disc after 24 hrs by disc diffusion method; summary of the method: as §2
Enterococcus faecalis [10] = assay: Antibacterial activity against Enterococcus faecalis assessed as growth inhibition at 500 ug/disc after 24 hrs by disc diffusion method; conditions: read-out: DIZ; summary of the method: as §2
[11] = system: Staphylococcus epidermidis; assay: Antibacterial activity against Staphylococcus epidermidis assessed as growth inhibition at 500 ug/disc after 24 hrs by disc diffusion method; conditions: for zone of inhibition at 500 µg/disc: read-out: DIZ; summary of the method: as §2
Staphylococcus aureus [12] = assay: Antibacterial activity against Staphylococcus aureus assessed as growth inhibition at 5 ug/disc after 24 hrs by disc diffusion method; conditions: read-out: DIZ; summary of the method: as §2
Staphylococcus aureus [13] = assay: Antibacterial activity against Staphylococcus aureus assessed as growth inhibition at 25 ug/disc after 24 hrs by disc diffusion method; conditions: read-out: DIZ; summary of the method: as §2
Micrococcus luteus [14] = assay: Antibacterial activity against Micrococcus luteus assessed as growth inhibition at 25 ug/disc after 24 hrs by disc diffusion method; conditions: read-out: DIZ; summary of the method: as §2
[15] = system: Staphylococcus epidermidis; assay: Antibacterial activity against Staphylococcus epidermidis assessed as growth inhibition at 25 ug/disc after 24 hrs by disc diffusion method; conditions: read-out: DIZ; summary of the method: as §2
Enterococcus faecalis [16] = assay: Antibacterial activity against Enterococcus faecalis assessed as growth inhibition at 25 ug/disc after 24 hrs by disc diffusion method; conditions: read-out: DIZ; summary of the method: as §2

SMILES	zone of inhibition at 5 µg/disc (Micrococcus luteus [1]) [mm]	zone of inhibition at 5 µg/disc (Enterococcus faecalis [2]) [mm]	zone of inhibition at 500 µg/disc (Staphylococcus aureus [3]) [mm]	zone of inhibition at 50 µg/disc (Enterococcus faecalis [4]) [mm]	zone of inhibition at 50 µg/disc (Micrococcus luteus [5]) [mm]	zone of inhibition at 5 µg/disc [6] [mm]	zone of inhibition at 50 µg/disc (Staphylococcus aureus [7]) [mm]	zone of inhibition at 50 µg/disc [8] [mm]	zone of inhibition at 500 µg/disc (Enterococcus faecalis [10]) [mm]	growth inhibition (GI) (Enterococcus faecalis [4])	growth inhibition (GI) (Micrococcus luteus [5])	growth inhibition (GI) (Staphylococcus aureus [7])	growth inhibition (GI) [8]	other results
CC(C)c1cc2c(c(O)c1O)[C@@]1(C)CCCC(C)(C)[C@@H]1[C@@H](O)C2=O [6-ALPHA-HYDROXYDEMETHYL-CRYPTOJAPONOL]	17.7	20.2	22.5	13.8	9.1	21.2	11	11.5	–	–	–	–	–	–
CC(C)c1cc2c(c(O)c1O)[C@@]1(C)CCCC(C)(C)C1=C(O)C2=O [14-DEOXYCOLEON U]	–	–	17.8	10.5	9	–	10.2	10.2	16.8	–	–	–	–	zone of inhibition at 500 µg/disc (Micrococcus luteus [9]; read-out: DIZ): 14.8 mm; zone of inhibition at 500 µg/disc [11]: 18.2 mm
NC[C@H]1O[C@H](O[C@H]2[C@H](O)[C@@H](O[C@H]3O[C@H](CO)[C@@H](O)[C@H](N)[C@H]3O)[C@H](N)C[C@@H]2N)[C@H](O)[C@@H](O)[C@@H]1O [KANAMYCIN]	16	–	–	17.9	–	20.5	–	–	–	–	–	–	–	zone of inhibition at 5 µg/disc (Staphylococcus aureus [12]): 16.3 mm
CC1=C(C)[C@@H]2CC(=O)C3=C(C(=O)C(=O)[C@]4(C[C@@H]4C)[C@@H]3O)[C@@]2(C)CC1	16.3	23.2	30.6	24	–	15.9	22.6	24.1	28.7	–	–	–	–	zone of inhibition at 25 µg/disc (Staphylococcus aureus [13]): 21.5 mm; zone of inhibition at 25 µg/disc (Micrococcus luteus [14]): 27.9 mm; zone of inhibition at 25 µg/disc [15]: 23.2 mm; zone of inhibition at 25 µg/disc (Enterococcus faecalis [16]): 22 mm; zone of inhibition at 500 µg/disc [11]: 29.3 mm; zone of inhibition at 5 µg/disc (Staphylococcus aureus [12]): 12.9 mm
CC(C)c1cc2c(c(O)c1O)[C@@]1(C)CCCC(C)(C)[C@@H]1CC2=O [DEMETHYLCRYPTOJAPONOL]	13.5	15.2	15.8	11.3	9	16	11.8	13.7	–	–	–	–	–	–
C[C@H]1C[C@]12C(=O)OC(=O)C1=C(C(=O)C[C@H]3C(C)(C)CCC[C@]13C)[C@H]2O	–	–	–	–	–	–	–	–	9.6	inactive	inactive	inactive	inactive	growth inhibition (GI) (Micrococcus luteus [9]): inactive; growth inhibition (GI) (Staphylococcus aureus [3]): inactive; growth inhibition (GI) [11]: inactive
C[C@@H]1C[C@@]12C(=O)OC(=O)C1=C(C(=O)C[C@H]3C(C)(C)CCC[C@]13C)[C@H]2O	–	–	–	–	–	–	–	–	–	inactive	inactive	inactive	inactive	–
CC1=C(C)[C@@H]2CC(=O)C3=C(C(=O)OC(=O)[C@@]4(C[C@H]4C)[C@@H]3O)[C@@]2(C)CC1	–	–	–	–	–	–	–	–	–	inactive	inactive	inactive	inactive	–
